Laboratory results from ChEMBL document CHEMBL1124811, “Cyclic hexapeptide oxytocin antagonists. Potency-, selectivity-, and solubility-enhancing modifications” (J Med Chem, 1990).
Converted amounts (≈) assume the structure as drawn. Non-standard residues stand in square brackets, D forms with d. Residues, ends and D or L forms follow the SMILES beside them. Piz(1,6-dehydro) = O=C(O)[C@@H]1CCC=NN1; dPiz(1,6-dehydro) = O=C(O)[C@H]1CCC=NN1; dNMeF = CN[C@H](Cc1ccccc1)C(=O)O; Pip = O=C(O)[C@@H]1CCCCN1; dPip = O=C(O)[C@H]1CCCCN1; Orn = NCCC[C@H](N)C(=O)O

Experiments:
Oxytocin receptor = molecular target: T1, Oxytocin receptor (Rattus norvegicus, UniProt P70536); experiment: Inhibition of [3H]- oxytocin binding to rat uterine Oxytocin receptor
T1 sequence (P70536 whole entry): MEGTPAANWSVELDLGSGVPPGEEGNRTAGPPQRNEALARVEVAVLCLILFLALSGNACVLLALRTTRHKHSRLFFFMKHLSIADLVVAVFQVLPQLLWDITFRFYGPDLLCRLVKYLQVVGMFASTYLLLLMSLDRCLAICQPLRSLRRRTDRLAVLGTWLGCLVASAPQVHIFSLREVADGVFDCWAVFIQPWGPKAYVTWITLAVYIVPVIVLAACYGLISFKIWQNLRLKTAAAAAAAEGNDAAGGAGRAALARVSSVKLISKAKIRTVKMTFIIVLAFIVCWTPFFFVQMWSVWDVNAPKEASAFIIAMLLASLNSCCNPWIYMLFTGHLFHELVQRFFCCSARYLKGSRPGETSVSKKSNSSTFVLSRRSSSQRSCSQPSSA
Outline: (§1)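 Radioligand competition binding. Ki derived from IC50 values from competition curves; reported as group means ± SEM of three or more replicate determinations unless noted otherwise.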

Vasopressin V2 receptor = Vasopressin V2 receptor (Rattus norvegicus, UniProt Q00788); experiment: Inhibition of [3H]arginine vasopressin binding to rat kidney medulla Vasopressin V2 receptor; outline: as §1
Chain of Vasopressin V2 receptor (Q00788 whole entry): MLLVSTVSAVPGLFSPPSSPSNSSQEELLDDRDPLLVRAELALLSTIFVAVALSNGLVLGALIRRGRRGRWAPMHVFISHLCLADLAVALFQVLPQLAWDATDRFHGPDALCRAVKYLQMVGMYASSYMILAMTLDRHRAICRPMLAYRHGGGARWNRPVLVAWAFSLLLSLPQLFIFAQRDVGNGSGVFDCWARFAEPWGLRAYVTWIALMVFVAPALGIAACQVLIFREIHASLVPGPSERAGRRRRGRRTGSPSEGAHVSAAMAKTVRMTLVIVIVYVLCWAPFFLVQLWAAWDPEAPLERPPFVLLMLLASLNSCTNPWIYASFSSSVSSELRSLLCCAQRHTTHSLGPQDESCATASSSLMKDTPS

Vasopressin V1 receptor = Vasopressin V1 receptor (Rattus norvegicus, UniProt P48974+P30560); experiment: Inhibition of [3H]arginine vasopressin binding to rat liver Vasopressin V1 receptor; outline: as §1
[1] = molecular target: T2, Oxytocin receptor (Rattus norvegicus) (UniProt P70536); experiment: Inhibition of binding of [3H]- oxytocin to rat uterine Oxytocin receptor; details: concentration not given here; outline: as §1
T2 sequence (whole entry): T1 sequence (P70536 whole entry)

[2] = molecular target: Vasopressin V1 receptor (Rattus norvegicus) (UniProt P48974+P30560); experiment: Inhibition of binding of [3H]-arginine vasopressin to rat liver Vasopressin V1 receptor at a concentration of 10000 nM
Chain of Vasopressin V1 receptor (Rattus norvegicus) (P30560 whole entry, looked up): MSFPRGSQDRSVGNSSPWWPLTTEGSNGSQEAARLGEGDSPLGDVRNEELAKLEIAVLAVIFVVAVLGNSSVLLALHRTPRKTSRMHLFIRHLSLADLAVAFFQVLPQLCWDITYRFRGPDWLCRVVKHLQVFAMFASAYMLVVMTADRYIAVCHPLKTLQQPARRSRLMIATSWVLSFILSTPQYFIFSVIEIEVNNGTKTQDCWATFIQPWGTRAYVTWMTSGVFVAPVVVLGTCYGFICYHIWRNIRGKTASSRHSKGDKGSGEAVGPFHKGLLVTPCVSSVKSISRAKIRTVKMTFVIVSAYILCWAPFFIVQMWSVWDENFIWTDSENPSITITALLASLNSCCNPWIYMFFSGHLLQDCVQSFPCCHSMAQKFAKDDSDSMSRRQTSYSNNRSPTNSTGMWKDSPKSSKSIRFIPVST
Chain of Vasopressin V1 receptor (Rattus norvegicus) (P48974 whole entry, looked up): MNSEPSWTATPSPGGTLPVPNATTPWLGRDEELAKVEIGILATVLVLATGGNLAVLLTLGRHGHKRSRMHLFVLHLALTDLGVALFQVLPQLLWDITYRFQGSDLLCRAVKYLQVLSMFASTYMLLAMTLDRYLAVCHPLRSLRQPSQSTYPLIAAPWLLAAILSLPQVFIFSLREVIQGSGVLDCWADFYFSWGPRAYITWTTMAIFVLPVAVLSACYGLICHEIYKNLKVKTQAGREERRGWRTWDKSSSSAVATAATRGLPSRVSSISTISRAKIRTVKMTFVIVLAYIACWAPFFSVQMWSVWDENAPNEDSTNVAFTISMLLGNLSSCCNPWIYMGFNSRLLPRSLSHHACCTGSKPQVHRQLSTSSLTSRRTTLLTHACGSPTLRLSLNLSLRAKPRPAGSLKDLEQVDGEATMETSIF

[3] = molecular target: Vasopressin V2 receptor (Rattus norvegicus) (UniProt Q00788); experiment: Inhibition of binding of [3H]-arginine vasopressin to rat kidney medulla Vasopressin V2 receptor at a concentration of 10000 nM
Chain of Vasopressin V2 receptor (Rattus norvegicus) (Q00788 whole entry): as the sequence (Q00788 whole entry) above

[4] = Solubility at 25 degree C and pH of 7.4; assay type: physicochemical; details: pH 7.4; read-out: S
[5] = Solubility at 25 degree C and pH of 7.0; assay type: physicochemical; details: pH 7; read-out: S
[6] = Solubility at 25 degree C and pH of 10.8; assay type: physicochemical; details: pH 10.8; read-out: S
[7] = Solubility at 25 degree C and pH of 5.0; assay type: physicochemical; details: pH 5; read-out: S

Row | Structure (SMILES) | Ki (Oxytocin receptor) [nM] | Ki (Vasopressin V2 receptor) [nM] | Ki (Vasopressin V1 receptor) [nM] | other results
1 | CC[C@H](C)[C@@H]1NC(=O)[C@@H](Cc2ccccc2)NC(=O)[C@@H]2CCCN2C(=O)[C@@H](Cc2ccccc2)N(C)C(=O)[C@@H]2CCCN2C(=O)[C@H]2CCCN2C1=O (cyclo([dNMeF]P[dF]I[dP]P)) | 1400 | 33000 | 9300 | 
2 | CC[C@H](C)[C@@H]1NC(=O)[C@@H](Cc2ccccc2)NC(=O)[C@@H]2CCCN2C(=O)[C@@H](Cc2ccccc2)NC(=O)[C@@H]2CCCCN2C(=O)[C@H]2CCCCN2C1=O (cyclo(I[dPip][Pip][dF]P[dF])) | 140 | 4500 | 1600 | 
3 | CC[C@H](C)[C@@H]1NC(=O)[C@@H](C)NC(=O)[C@@H]2CCCN2C(=O)[C@@H](Cc2ccccc2)NC(=O)[C@@H]2CCCCN2C(=O)[C@H]2CCCCN2C1=O (cyclo(I[dPip][Pip][dF]P[dA])) |  |  |  | inhibition [1]: 0%; inhibition [2]: 0%; inhibition [3]: 4%
4 | CC[C@H](C)[C@@H]1NC(=O)[C@@H](Cc2c[nH]c3ccccc23)NC(=O)[C@@H]2CCCN2C(=O)[C@@H](Cc2ccccc2)N(C)C(=O)[C@H](CCCN)NC(=O)[C@H]2CCCCN2C1=O (cyclo(I[dPip][Orn][dNMeF]P[dW])) | 49 | 500 | 1000 | 
5 | CC[C@H](C)[C@@H]1NC(=O)[C@@H](Cc2ccc3ccccc3c2)NC(=O)[C@@H]2CCCN2C(=O)[C@@H](Cc2c[nH]cn2)NC(=O)[C@@H]2CCCCN2C(=O)[C@H]2CCCCN2C1=O | 1.6 | 320 | 760 | 
6 | CC[C@H](C)[C@@H]1NC(=O)[C@@H](Cc2ccccc2)NC(=O)[C@@H]2CCCN2C(=O)[C@@H](Cc2ccccc2)N(C)C(=O)[C@@H]2CCCCN2C(=O)[C@H]2CCCCN2C1=O | 83 | 1600 | 890 | solubility [4]: 2 µg/mL (≈ 2.7 µM)

More lines, main results first:

Row | Ki (Oxytocin receptor) [nM] | Ki (Vasopressin V2 receptor) [nM] | Ki (Vasopressin V1 receptor) [nM] | Structure (SMILES) | other results
7 | 49 | 250 | 20000 | CCOc1ccc(C[C@H]2NC(=O)[C@@H]3CCCN3C(=O)[C@@H](Cc3ccccc3)N(C)C(=O)[C@@H]3CCCCN3C(=O)[C@H]3CCCCN3C(=O)[C@H]([C@@H](C)CC)NC2=O)cc1 (cyclo(I[dPip][Pip][dNMeF]P[dY](Et))) | 
8 | 12000 | > 30000 | > 30000 | C[C@@H]1NC(=O)[C@@H](Cc2ccccc2)NC(=O)[C@@H]2CCCN2C(=O)[C@@H](Cc2ccccc2)N(C)C(=O)[C@@H]2CCCCN2C(=O)[C@H]2CCCCN2C1=O (cyclo(A[dPip][Pip][dNMeF]P[dF])) | 
9 | 8.1 | 260 | 3500 | CC[C@H](C)[C@@H]1NC(=O)[C@@H](Cc2c[nH]c3ccccc23)NC(=O)[C@@H]2CCCN2C(=O)[C@@H](Cc2ccccc2)N(C)C(=O)[C@@H]2CCCCN2C(=O)[C@H]2CCCCN2C1=O (cyclo(I[dPip][Pip][dNMeF]P[dW])) | 
10 | 7.3 |  |  | CC[C@H](C)[C@@H]1NC(=O)[C@@H](Cc2ccccc2)NC(=O)[C@@H]2CCCN2C(=O)[C@@H](Cc2ccccc2)N(C)C(=O)[C@@H]2CCC=NN2C(=O)[C@H]2CCC=NN2C1=O (cyclo(I[dPiz(1,6-dehydro)][Piz(1,6-dehydro)][dNMeF]P[dF])) | solubility [5]: 68 µg/mL (≈ 92 µM)
11 |  | 1800 | 2200 | CC[C@H](C)[C@@H]1NC(=O)[C@@H](Cc2c[nH]c3ccccc23)NC(=O)[C@@H]2CCCN2C(=O)[C@@H](Cc2c[nH]cn2)NC(=O)[C@@H]2CCCCN2C(=O)[C@H]2CCCCN2C1=O (cyclo(I[dPip][Pip][dH]P[dW])) | solubility [6]: 110 µg/mL (≈ 146 µM); solubility [7]: 2000 µg/mL (≈ 2650 µM)
12 | 490 | > 10000 | > 10000 | CC[C@H](C)[C@@H]1NC(=O)[C@@H](Cc2ccccc2)NC(=O)[C@@H]2CCCN2C(=O)[C@@H](C)N(C)C(=O)[C@@H]2CCCCN2C(=O)[C@H]2CCCCN2C1=O | 
